{
  "source": "ChEMBL document CHEMBL1221395",
  "about": "“Synthesis, anticancer activity and mitochondrial mediated apoptosis inducing ability of 2,5-diaryloxadiazole-pyrrolobenzodiazepine conjugates” (Bioorg Med Chem, 2010)",
  "key": {"[1]": {"experiment": "Toxicity against SCID mouse", "assay_type": "organism-based", "conditions": "in vivo"}, "[2]": {"test_system": "A-375", "experiment": "Antitumor activity against human A375 cells assessed as upregulation of p53 protein level at 4 uM after 24 hrs by Western blotting", "assay_type": "functional, cell-based", "procedure,_shortened": "(§1)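 A375 cells treated at 4 µM for 24 h. Lysates cleared at 12,000 rpm for 10 min, and protein quantified by Bradford. 30 µg per lane run on 12% SDS-PAGE and transferred to PVDF. Blocked 2 h in TBST with 5% blocking powder. Primary antibody overnight at 4 °C, HRP secondary (1:2000) 1 h at room temperature. β-actin used as loading control; untreated cells as control.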"}, "[3]": {"test_system": "A549", "experiment": "Cytotoxicity against human A549 cells after 24 hrs by WST-1 assay", "assay_type": "functional", "conditions": "A549, 24 h"}, "[4]": {"test_system": "Mus musculus", "experiment": "Toxicity against SCID mouse assessed as mortality at 20 mg/kg, ip q4d on day 1, 5 and 9", "assay_type": "organism-based", "parameters": "dose 20 mg/kg, route intraperitoneal", "conditions": "in vivo", "procedure,_shortened": "(§2)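 Male NOD-SCID mice carrying human prostate PC-3 xenografts were dosed at 20 mg/kg ip on days 1, 5 and 9 (q4d). Mortality and body weight were followed over days 1–31, alongside a control group and an adriamycin 5 mg/kg arm. Tumour weight was recorded over the same period.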"}, "[5]": {"test_system": "Mus musculus", "experiment": "Toxicity against SCID mouse assessed as weight loss at 20 mg/kg, ip q4d on day 1, 5 and 9", "assay_type": "organism-based", "parameters": "dose 20 mg/kg, route intraperitoneal", "conditions": "in vivo", "procedure,_shortened": "as §2"}, "[6]": {"test_system": "PC-3", "experiment": "Antitumor activity against human PC3 cells xenografted in NOD-SCID mouse at 20 mg/kg, ip q4d on day 1, 5 and 9", "assay_type": "functional, organism-based", "parameters": "dose 20 mg/kg", "procedure,_shortened": "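Human prostate cancer PC-3 xenografts in male NOD-SCID mice. Dosed 20 mg/kg intraperitoneally on days 1, 5 and 9 (q4d). Tumour weight and body weight/survival followed over about 31 days. Adriamycin 5 mg/kg and untreated groups served as comparators.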"}, "[7]": {"test_system": "Calf thymus DNA", "experiment": "Binding affinity to calf thymus DNA assessed as change in melting temperature after 18 hrs", "assay_type": "nucleic-acid assay", "conditions": "Bos taurus", "procedure,_shortened": "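Thermal melting with duplex CT-DNA (100 µM in phosphate) and ligand (20 µM), added from methanol stock, [PBD]/[DNA] 1:5, in 10 mM sodium phosphate + 1 mM EDTA, pH 7.00; incubated at 37 °C for 18 h. A260 monitored while heating at 1 °C/min over 40–90 °C. Tm taken from d(A260)/dT maxima, corrected for methanol; ΔTm = Tm(DNA+ligand) − Tm(DNA alone); at least three determinations.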"}, "[8]": {"test_system": "PC-3", "experiment": "Cytotoxicity against human PC3 cells after 24 hrs by WST-1 assay", "assay_type": "functional", "conditions": "PC-3, 24 h"}, "[9]": {"experiment": "Cytotoxicity against human Gurav cells after 24 hrs by WST-1 assay", "assay_type": "functional"}, "[10]": {"test_system": "HOP-62", "experiment": "Cytotoxicity against human HOP62 cells after 24 hrs by WST-1 assay", "assay_type": "functional", "conditions": "HOP-62, 24 h"}, "[11]": {"experiment": "Lipophilicity, log P of the compound", "assay_type": "physicochemical", "conditions": "octanol/water"}, "[12]": {"test_system": "A-375", "experiment": "Antitumor activity against human A375 cells assessed as upregulation of p21 protein level at 4 uM after 24 hrs by Western blotting", "assay_type": "functional, cell-based", "procedure,_shortened": "as §1"}, "[13]": {"test_system": "A-375", "experiment": "Antitumor activity against human A375 cells assessed as upregulation of pRb protein level at 4 uM after 24 hrs by Western blotting", "assay_type": "functional, cell-based", "procedure,_shortened": "as §1"}, "[14]": {"test_system": "A-375", "experiment": "Induction of apoptosis in human A375 cells assessed as increase in Bax protein level at 4 uM after 24 hrs by Western blotting", "assay_type": "functional, cell-based", "procedure,_shortened": "as §1"}, "[15]": {"test_system": "A-375", "experiment": "Induction of apoptosis in human A375 cells assessed as increase in cytochrome C protein level at 4 uM after 24 hrs by Western blotting", "assay_type": "functional, cell-based", "procedure,_shortened": "as §1"}, "[16]": {"test_system": "A-375", "experiment": "Induction of apoptosis in human A375 cells assessed as increase in PARP protein level at 4 uM after 24 hrs by Western blotting", "assay_type": "functional, cell-based", "procedure,_shortened": "as §1"}, "[17]": {"test_system": "A-375", "experiment": "Induction of apoptosis in human A375 cells assessed as increase in Caspase 3 activation at 4 uM after 24 hrs by fluorimetry", "assay_type": "functional, cell-based", "procedure,_shortened": "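A375 cells exposed to 4 µM compound. Cell lysate incubated with DEVD-AFC substrate, with or without DEVD-CHO inhibitor, at 37 °C for 1 h in a fluorescent caspase-3 kit. Fluorescence read at excitation 400 nm, emission 505 nm.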"}, "[18]": {"test_system": "KB", "experiment": "Cytotoxicity against human KB cells by SRB assay"}, "[19]": {"experiment": "Cytotoxicity against human DWD cells by SRB assay"}, "[20]": {"test_system": "A2780", "experiment": "Cytotoxicity against human A2780 cells by SRB assay"}, "[21]": {"test_system": "ZR-75-1", "experiment": "Cytotoxicity against human ZR-75-1 cells by SRB assay"}, "[22]": {"test_system": "MCF7", "experiment": "Cytotoxicity against human MCF7 cells by sulforhodamine B assay"}, "[23]": {"test_system": "SiHa", "experiment": "Cytotoxicity against human SiHa cells after 24 hrs by SRB assay"}, "[24]": {"test_system": "COLO 205", "experiment": "Cytotoxicity against human COLO205 cells after 24 hrs by SRB assay", "conditions": "COLO 205, 24 h"}, "[25]": {"test_system": "A-375", "experiment": "Cell cycle arrest in human A375 cells assessed as accumulation at S phase after 24 hrs by FACS flow cytometry", "parameters": "concentration or dose not given beside the values"}, "[26]": {"test_system": "A-375", "experiment": "Cell cycle arrest in human A375 cells assessed as accumulation at G1 phase after 24 hrs by FACS flow cytometry", "parameters": "concentration or dose not given beside the values"}, "[27]": {"test_system": "A-375", "experiment": "Cell cycle arrest in human A375 cells assessed as accumulation at G2/M phase after 24 hrs by FACS flow cytometry", "parameters": "concentration or dose not given beside the values"}, "[28]": {"test_system": "A-375", "experiment": "Cell cycle arrest in human A375 cells assessed as accumulation at Sub-G1 phase after 24 hrs by FACS flow cytometry", "parameters": "concentration or dose not given beside the values"}},
  "note": "Active and inactive are the calls of the source. The rule behind the calls is not given here.",
  "data": [
    {"smiles": "COc1ccc(-c2nnc(-c3ccc(OC)c(OCCCCCOc4cc5c(cc4OC)C(=O)N4CCC[C@H]4C=N5)c3)o2)cc1OC", "values": [
      {"measurement": "MTD", "setting": "[1]", "result": "< 50", "unit": "mg/kg"},
      {"measurement": "Activity", "setting": "[2]", "result": "Active"},
      {"measurement": "GI50", "setting": "[3]", "result": "< 0.1", "unit": "µM"},
      {"measurement": "Activity", "setting": "[4]", "result": "Non-toxic"},
      {"measurement": "Activity", "setting": "[5]", "result": "Non-toxic"},
      {"measurement": "Activity", "setting": "[6]", "result": "Active"},
      {"measurement": "ΔTm", "setting": "[7]", "result": 5.8, "unit": "°C"},
      {"measurement": "GI50", "setting": "[8]", "result": "< 0.1", "unit": "µM"},
      {"measurement": "GI50", "setting": "[9]", "result": "< 0.1", "unit": "µM"},
      {"measurement": "GI50", "setting": "[10]", "result": "< 0.1", "unit": "µM"},
      {"measurement": "logP", "setting": "[11]", "result": 4.68},
      {"measurement": "Activity", "setting": "[12]", "result": "Active"},
      {"measurement": "Activity", "setting": "[13]", "result": "Active"},
      {"measurement": "Activity", "setting": "[14]", "result": "Active"},
      {"measurement": "Activity", "setting": "[15]", "result": "Active"},
      {"measurement": "Activity", "setting": "[16]", "result": "Active"},
      {"measurement": "Activity", "setting": "[17]", "result": "Active"},
      {"measurement": "GI50", "setting": "[18]", "result": "< 0.1", "unit": "µM"},
      {"measurement": "GI50", "setting": "[19]", "result": "< 0.1", "unit": "µM"},
      {"measurement": "GI50", "setting": "[20]", "result": "< 0.1", "unit": "µM"},
      {"measurement": "GI50", "setting": "[21]", "result": "< 0.1", "unit": "µM"},
      {"measurement": "GI50", "setting": "[22]", "result": "< 0.1", "unit": "µM"},
      {"measurement": "GI50", "setting": "[23]", "result": "< 0.1", "unit": "µM"},
      {"measurement": "GI50", "setting": "[24]", "result": "< 0.1", "unit": "µM"},
      {"measurement": "Activity", "setting": "[25]", "result": 2.68, "unit": "%"},
      {"measurement": "Activity", "setting": "[26]", "result": 59.66, "unit": "%"},
      {"measurement": "Activity", "setting": "[27]", "result": 0.99, "unit": "%"},
      {"measurement": "Activity", "setting": "[28]", "result": 36.66, "unit": "%"}
    ]}
  ]
}
